Compound activity deposited in PubChem by several laboratories.
ABHD5-PLIN5 inh: ABHD5-PLIN5 interaction inhibitors, primary screen, cell lysate, split luciferase complementation, luminescence; Split G. princeps luciferase complementation, 4 h; Perilipin-5 (Homo sapiens) + 1-acylglycerol-3-phosphate O-acyltransferase ABHD5 (Homo …; inhibition, % at 4 µM; actives 0.78% (n = 360,000);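 active means inhibition above the mean inhibition across every tested compound plus 3 SD, cut at about 22% in these data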
SENP1 inh: human SENP1 catalytic domain inhibitors, primary screen, biochemical, FRET, uHTS | Sentrin-specific protease 1 (Homo sapiens), Q9P0U3 | recombinant SENP1 catalytic domain, CyPet-SUMO1-YPet FRET cleavage | inhibition, % at 10 µM | actives 0.21% (n = 360,000) | AID 624204, 2012;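 active means inhibition at least 30% at 10 µM, raw YFP signal under a set limit, fluorescence ratio 0.5 to 1.5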
Target sequence (Q9P0U3 419-644 limits assumed): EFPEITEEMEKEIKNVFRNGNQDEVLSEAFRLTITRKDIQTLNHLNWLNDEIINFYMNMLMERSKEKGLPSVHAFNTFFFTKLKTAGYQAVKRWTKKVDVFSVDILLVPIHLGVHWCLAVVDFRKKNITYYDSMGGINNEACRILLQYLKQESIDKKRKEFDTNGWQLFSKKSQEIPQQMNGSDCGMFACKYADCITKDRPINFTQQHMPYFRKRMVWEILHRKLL
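Assay system – human recombinant His6-tagged SENP1 catalytic domain enzyme · Input – SENP1 enzyme, 20 pM final · Buffer or medium – Tris pH 8 buffer plus EDTA, NaCl, BME, BSA, NP40, catalase · Schedule – 50 min reaction at room temperature · Technique – FRET read of cyan and yellow fluorescence · Control set – no-enzyme wells low, DMSO-plus-enzyme wells high control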
Beta2AR agonist: beta2AR agonists driving receptor internalization, primary screen, cell-based, FAP fluorogen, flow cytometry; response, % (test concentration not listed); Am2.2-beta2AR cells; AID 504454, 2011; actives 0.43% (n = 340,000);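 active means response above a set limit, near 3 SD of response in nonfluorescent compounds, cut at about 42% in these data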
Target sequence (P07550 whole entry, looked up): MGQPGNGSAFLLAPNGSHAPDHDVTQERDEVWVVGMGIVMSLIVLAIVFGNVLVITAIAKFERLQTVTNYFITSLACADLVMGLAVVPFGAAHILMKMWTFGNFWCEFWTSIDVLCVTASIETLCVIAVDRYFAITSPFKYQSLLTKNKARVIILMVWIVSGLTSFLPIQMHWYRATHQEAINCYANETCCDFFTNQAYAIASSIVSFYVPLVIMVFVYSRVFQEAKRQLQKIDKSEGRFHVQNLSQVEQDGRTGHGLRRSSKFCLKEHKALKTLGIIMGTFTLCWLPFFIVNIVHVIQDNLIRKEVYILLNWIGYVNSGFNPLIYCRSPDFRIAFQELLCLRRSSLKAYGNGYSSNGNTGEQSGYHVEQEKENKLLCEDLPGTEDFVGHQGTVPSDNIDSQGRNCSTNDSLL
NadD inh: inhibitors of S. aureus NadD, primary screen, biochemical, colorimetric, uHTS; Nicotinate-nucleotide adenylyltransferase NadD (Staphylococcus aureus N315); purified NadD enzyme, colorimetric absorbance read-out; inhibition, % at 20 µM; actives 0.78% (n = 360,000); AID 602399, 2012; in the data active means inhibition above about 26%
GRK2 inh: compounds blocking aptamer binding on GRK2 – biochemical, human GRK2, bead flow cytometry, HTS, primary screen | actives 0.59% (n = 330,000) | inhibition of aptamer binding, % at 10 µM | FAM-aptamer displacement from GRK2;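 active means inhibition of aptamer binding above 40%, roughly 3 SD of noise, on plates passing a quality check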;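 further: median bead fluorescence of bound FAM aptamer so fluorescent compounds give negative values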
GRK2 inh confirm: GRK2 aptamer-displacing inhibitors, retest, confirmation, biochemical, cherry pick 1, bead flow cytometry; shares compounds with GRK2 inh; bead-bound GRK2, FAM-aptamer displacement; aptamer displacement, % at 10 µM; actives 4% (n = 2,000);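 active means aptamer displacement above 40%, near three times the noise of non-fluorescent compounds, on plates passing quality checks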;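 further: negative values mostly reflect intrinsic compound fluorescence rather than true enhancement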
Aptamer quench 1: counter-screen for GRK2 aptamer inhibitors: fluorescent aptamer quenchers; shares compounds with GRK2 inh; 110 tested, under 10 active; Fluorescent RNA aptamer beads, quenching, flow cytometry; active compounds read high; fluorescence change (kMESF span), kMESF (no concentration beside the values);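 active means compounds whose bead fluorescence drops by more than 37 kMESF across the dose range, marking them as dye quenchers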
FAM quench CP1: aptamer fluorescence quenching in GRK2 counter-screen; shares compounds with GRK2 inh; Carboxyfluorescein RNA aptamer on beads, flow cytometry quenching; active compounds read low; fluorescence response (% of DMSO), % at 10 µM; 2,000 tested, under 10 active;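 active means compounds that quench the bead-bound fluorescent RNA probe, cutting fluorescence to under half of the solvent control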;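 further: counterscreen run without GRK2 so only probe quenching by compound is measured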
GRK2 CP2: GRK2 aptamer-displacing inhibitors, hit retest, confirmation, biochemical, cherry pick 2, bead flow cytometry; shares compounds with GRK2 inh; bead-bound GRK2, FAM-aptamer displacement; inhibition of aptamer binding, % at 10 µM; 360 tested, under 10 active; AID 504782, 2011;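 active means inhibition of aptamer binding above 40%, about triple the noise seen with nonglowing compounds, on plates passing quality control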;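 further: negative values mostly come from compounds that fluoresce themselves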
FAM quench SP: counter-screen for GRK2 binding hits: quenchers of fluorescent RNA aptamer. shares compounds with GRK2 inh. AID 588494. fluorescence response vs DMSO, % at 10 µM. 360 tested, under 10 active. carboxyfluorescein RNA aptamer beads, flow cytometry quenching; active compounds read low;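 active means response vs DMSO under 50%, meaning signal dropped by over half, treated as fluorescence quencher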;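 further: labelled aptamer on streptavidin beads without GRK2 as a quench counter-screen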
Numbers stand for hits; – = inactive; · = not tested or not shown. In the library only some 2.5% were active in any assay of this set; here they are far more common.

SMILES	ABHD5-PLIN5 inh	SENP1 inh	Beta2AR agonist	NadD inh	GRK2 inh	GRK2 inh confirm	FAM quench CP1	others
Cc1cn(C2OC(COC(=O)c3ccccc3)C(O)C2O)c(=O)[nH]c1=O (centres undefined)	–	–	–	–	–	·	·
CN(Cc1cccnc1)Cc1c(C(=O)N2CCc3ccccc3C2)nc2ccc(Cl)cn12	–	–	–	–	93.0	–	–
Cc1cc(NC(=O)COc2ccc(C(C)(C)C)cc2)no1	–	–	–	–	·	·	·
COC(=O)CCCC1=CC2=CC(=O)C(C)(OC(=O)C3CCCC3)C(=O)C2=CO1 (centres undefined)	·	·	–	·	–	·	·
Cn1c(=S)n(CCC(=O)O)c2ccccc21	–	–	–	–	–	–	–
O=C(CSc1nccc(=O)[nH]1)N1N=C2/C(=C/c3ccco3)CCCC2C1c1ccco1 (centres undefined)	–	–	–	–	42.0	–	–
COc1cc(C(=O)NCCC(c2ccccc2)c2ccccc2)cc(OC)c1OC	–	–	–	–	–	·	·
COC(=O)N/N=C/C1=CCC2CC1C2(C)C (centres undefined)	–	–	–	–	–	·	·
Cn1c(SCc2ccccc2Cl)nc2c1c(=O)[nH]c(=O)n2C	–	–	–	–	71	–	–
O=C1/C(=C/c2ccccc2)SC(=S)N1CC(=O)N1CCCCC1c1cccnc1 (centres undefined)	–	–	–	44.7	–	·	·
O=C1C(Cl)=C(N2CCCCC2)C(=O)C(Cl)=C1c1cnc(N2CCCCC2)s1	–	–	–	33.3	·	·	·
CCc1nnc(NC(=O)CCS(=O)(=O)c2ccc(C)cc2)s1	–	–	–	–	–	–	–
COC(=O)Nc1ccc(S(=O)(=O)N2CCN(c3ccc(F)cc3)CC2)cc1	–	–	–	–	50	–	–
CCOC(=O)C1=C(C)NC(C)=C(C(=O)OC)C1c1cccc(Cl)c1Cl (centres undefined)	–	–	–	–	–	–	–
COc1ccc(C(=O)Nc2cccc(C(=O)NCc3ccco3)c2)cc1	–	–	–	–	–	–	–
COc1ccc(CNC(=O)C2CC(C)=C(C)CC2C(=O)O)cc1OC (centres undefined)	–	–	–	–	–	·	·	GRK2 CP2=–;FAM quench SP=–
Cc1cccc(Oc2ccc(S(=O)(=O)N3CCCCC3)cc2NC(=O)C2=COCCO2)c1	–	–	–	–	–	–	–
CC(C)(C)NNC(=S)Nc1cccc(C(F)(F)F)c1	–	–	–	–	–	·	·
COC(=O)Nc1ccc(S(=O)(=O)N2CCN(C)CC2)cc1	–	–	–	–	–	·	·
O=c1oc(-c2ccc(O)c(O)c2)cc2cccc(O)c12	–	–	–	–	–	·	·
Cc1ccccc1SCC(=O)NCC(c1ccc(F)cc1)N1CCOCC1 (centres undefined)	–	–	–	–	45.0	·	·	GRK2 CP2=–;FAM quench SP=–
Cc1ccc(C(=O)N/N=C/c2cc(C)n(-c3ccc(Br)cc3)c2C)cc1[N+](=O)[O-]	–	–	–	35.1	–	·	·
CN(Cc1cnccn1)Cc1c(C(=O)N2CCc3ccccc3C2)nc2ccc(Cl)cn12	–	–	–	–	–	·	·
CCCOc1ccc(/C=C/C(=O)Nc2ccc([N+](=O)[O-])cc2)cc1	–	–	–	–	–	·	·
Cc1cc(/C=C2\SC(=S)NC2=O)c(C)n1-c1ccc(O)cc1	–	–	–	–	–	·	·
SMILES	ABHD5-PLIN5 inh	SENP1 inh	Beta2AR agonist	NadD inh	GRK2 inh	GRK2 inh confirm	FAM quench CP1	others
COc1ccc(NC(=O)Nc2cccc3c2O[C@H](CN(C)Cc2ccc(-c4ccccc4)cc2)[C@@H](C)CN([C@H](C)CO)C3=O)cc1	–	–	–	–	–	·	·
CCOC(=O)N1CCN(c2ncnc3c2[nH]c2ccc(F)cc23)CC1	–	–	–	–	–	·	·
CC(C)C[C@H]1CN([C@@H](Cc2ccc(O)cc2)CN2CCC[C@@H]2CN2C(=S)NC[C@@H]2Cc2ccccc2)C(=S)N1CC1CCCCCC1	–	–	·	–	·	·	·
CCC1Sc2ccc(S(=O)(=O)CCC(=O)Nc3c(Cl)cc(OC)cc3OC)cc2NC1=O (centres undefined)	–	–	–	–	–	·	·	GRK2 CP2=–;FAM quench SP=–
CCN(CC)C(=O)C1=C(C)N(CCCOC)C(=O)C(CC(=O)NC(c2ccccc2)c2ccccc2)C1 (centres undefined)	–	–	·	–	·	·	·
CCCN1CCN(CCCNC(=O)c2ccc(CS(=O)c3ccccc3C)o2)CC1 (centres undefined)	–	–	–	–	–	·	·
CC(C)N(C(=O)COC(=O)c1cccc(N(C)C)c1)c1ccccc1	–	–	–	–	–	·	·
CCOC(=O)C(C#N)(Cc1ccc2ccccc2n1)Cc1ccc2ccccc2n1	–	–	–	–	·	·	·
O=C(Cc1ccccc1)Nc1ccc2c(c1)C(=O)N(CC1CCCO1)C2=O (centres undefined)	–	–	–	–	100.0	–	–
CC1CC(CC(=O)Nc2nc(-c3ccccc3)cs2)C(=O)O1 (centres undefined)	–	–	–	–	–	·	·
